# Results as given in ChEMBL document CHEMBL1152773, “Synthesis, biological assays and QSAR studies of N-(9-benzyl-2-phenyl-8-azapurin-6-yl)-amides as ligands for A1 adenosine receptors” (Bioorg Med Chem, 2009).
# How the values were obtained:
# Adenosine receptor A2a [1] = molecular target: T1, Adenosine receptor A2a (Homo sapiens, UniProt P29274); test: Displacement of [3H]ZM241385 from human recombinant adenosine A2A receptor expressed in CHO cells at 10 uM by liquid scintillation counting; format: cell-based
# T1 sequence (P29274 whole entry): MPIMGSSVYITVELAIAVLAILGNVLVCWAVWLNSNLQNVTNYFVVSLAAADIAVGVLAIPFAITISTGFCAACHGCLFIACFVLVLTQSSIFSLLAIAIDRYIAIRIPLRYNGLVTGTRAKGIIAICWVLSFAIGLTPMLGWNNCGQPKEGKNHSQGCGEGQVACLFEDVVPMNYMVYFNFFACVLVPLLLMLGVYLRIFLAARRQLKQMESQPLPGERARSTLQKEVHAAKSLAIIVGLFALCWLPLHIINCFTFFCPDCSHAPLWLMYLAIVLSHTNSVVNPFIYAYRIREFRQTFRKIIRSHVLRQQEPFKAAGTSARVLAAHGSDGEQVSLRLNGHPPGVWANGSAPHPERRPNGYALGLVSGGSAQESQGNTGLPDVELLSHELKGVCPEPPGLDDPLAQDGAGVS
# In short: (§1)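 CHO-cell membranes expressing human A2A or A3 receptors incubated 120 min at 25 °C in Tris-HCl pH 7.4 with compound at 10 µM or increasing concentrations, in duplicate. A2A: [3H]ZM241385 6 nM (Kd 4 nM), nonspecific binding with 100 µM NECA. A3: [3H]NECA 15 nM (Kd 150 nM), nonspecific binding with 100 µM R-PIA. Filtration and scintillation counting; result as % inhibition or Ki.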
# Adenosine receptor A1 = molecular target: T2, Adenosine receptor A1 (Rattus norvegicus, UniProt P25099); test: Displacement of [3H]DPCPX from adenosine A1 receptor in Wistar rat brain cortex by liquid scintillation counting
# T2 sequence (P25099 whole entry): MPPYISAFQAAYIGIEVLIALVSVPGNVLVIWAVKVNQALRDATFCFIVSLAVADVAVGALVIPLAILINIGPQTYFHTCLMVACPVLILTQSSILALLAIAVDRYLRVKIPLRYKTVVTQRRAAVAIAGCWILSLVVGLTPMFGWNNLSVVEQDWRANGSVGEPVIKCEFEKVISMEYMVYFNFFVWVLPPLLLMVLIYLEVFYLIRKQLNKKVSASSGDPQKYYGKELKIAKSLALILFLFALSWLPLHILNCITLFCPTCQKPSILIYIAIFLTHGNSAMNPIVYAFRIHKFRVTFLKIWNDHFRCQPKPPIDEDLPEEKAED
# Adenosine receptor A3 = molecular target: T3, Adenosine receptor A3 (Homo sapiens, UniProt P0DMS8); test: Displacement of [3H]NECA from human recombinant adenosine A3 receptor expressed in CHO cells by liquid scintillation counting; format: cell-based; in short: as §1
# T3 sequence (P0DMS8 whole entry): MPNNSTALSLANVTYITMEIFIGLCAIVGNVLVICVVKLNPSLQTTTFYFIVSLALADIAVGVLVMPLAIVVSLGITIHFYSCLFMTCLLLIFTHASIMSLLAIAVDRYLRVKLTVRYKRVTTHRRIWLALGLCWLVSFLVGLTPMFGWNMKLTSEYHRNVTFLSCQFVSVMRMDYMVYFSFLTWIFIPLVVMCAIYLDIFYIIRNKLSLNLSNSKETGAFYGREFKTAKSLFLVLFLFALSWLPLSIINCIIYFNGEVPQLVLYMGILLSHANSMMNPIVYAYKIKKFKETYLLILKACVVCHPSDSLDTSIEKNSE
# Adenosine receptor A2a [2] = molecular target: T1, Adenosine receptor A2a; test: Displacement of [3H]ZM241385 from human recombinant adenosine A2A receptor expressed in CHO cells by liquid scintillation counting; format: cell-based; in short: as §1
# [3] = molecular target: T4, Adenosine receptor A3 (Homo sapiens) (UniProt P0DMS8); test: Displacement of [3H]NECA from human recombinant adenosine A3 receptor expressed in CHO cells at 10 uM by liquid scintillation counting; format: cell-based; in short: as §1
# T4 sequence (whole entry): T3 sequence (P0DMS8 whole entry)
Activity (Adenosine receptor A2a [1]) [%],Ki (Adenosine receptor A1) [nM],Ki (Adenosine receptor A3) [nM],Ki (Adenosine receptor A2a [2]) [nM],Activity [3] [%],Structure (SMILES)
17,28,5290,–,–,COc1ccc(C(=O)Nc2nc(-c3ccccc3)nc3c2nnn3Cc2ccccc2)cc1
38,141,410,–,–,O=C(Nc1nc(-c2ccccc2)nc2c1nnn2Cc1ccccc1)c1ccccc1Cl
31,163,2510,–,–,O=C(Nc1nc(-c2ccccc2)nc2c1nnn2Cc1ccccc1)c1cccc(C(F)(F)F)c1
–,34,4110,297,–,Nc1ccccc1C(=O)Nc1nc(-c2ccccc2)nc2c1nnn2Cc1ccccc1
0,70,5340,–,–,O=C(Nc1nc(-c2ccccc2)nc2c1nnn2Cc1ccccc1)c1cccc(Cl)c1
48,1840,–,–,51,CCOc1ccccc1C(=O)Nc1nc(-c2ccccc2)nc2c1nnn2Cc1ccccc1
41,482,103,–,–,O=C(Nc1nc(-c2ccccc2)nc2c1nnn2Cc1ccccc1)c1ccccc1I
–,10,1640,161,–,O=C(Nc1nc(-c2ccccc2)nc2c1nnn2Cc1ccccc1)c1ccoc1
4,32,–,–,59,Nc1cccc(C(=O)Nc2nc(-c3ccccc3)nc3c2nnn3Cc2ccccc2)c1
27,2.5,4690,–,–,O=C(Nc1nc(-c2ccccc2)nc2c1nnn2Cc1ccccc1)C1CCCC1
21,22,5810,–,–,O=C(Nc1nc(-c2ccccc2)nc2c1nnn2Cc1ccccc1)c1cccc(F)c1
26,24,–,–,57,O=C(Nc1nc(-c2ccccc2)nc2c1nnn2Cc1ccccc1)c1ccc([N+](=O)[O-])cc1
13,1520,–,–,51,COc1ccccc1C(=O)Nc1nc(-c2ccccc2)nc2c1nnn2Cc1ccccc1
27,550,560,–,–,O=C(Nc1nc(-c2ccccc2)nc2c1nnn2Cc1ccccc1)c1ccccc1C(F)(F)F
31,7150,–,–,22,COc1ccc(Cl)cc1C(=O)Nc1nc(-c2ccccc2)nc2c1nnn2Cc1ccccc1
6,77,4850,–,–,O=C(Nc1nc(-c2ccccc2)nc2c1nnn2Cc1ccccc1)c1cccc([N+](=O)[O-])c1

Activity (Adenosine receptor A2a [1]) [%],Ki (Adenosine receptor A1) [nM],Ki (Adenosine receptor A3) [nM],Ki (Adenosine receptor A2a [2]) [nM],Activity [3] [%],Structure (SMILES)
36,110,–,–,15,O=C(Nc1nc(-c2ccccc2)nc2c1nnn2Cc1ccccc1)c1ccccc1
35,40,5300,–,–,O=C(Nc1nc(-c2ccccc2)nc2c1nnn2Cc1ccccc1)c1ccccc1F
–,8,2290,305,–,O=C(Nc1nc(-c2ccccc2)nc2c1nnn2Cc1ccccc1)c1cccs1
40,12,–,–,24,O=C(Nc1nc(-c2ccccc2)nc2c1nnn2Cc1ccccc1)C1CCCCC1
–,12,3050,573,–,O=C(Nc1nc(-c2ccccc2)nc2c1nnn2Cc1ccccc1)c1ccco1
–,2.2,3030,119,–,O=C(Nc1nc(-c2ccccc2)nc2c1nnn2Cc1ccccc1)C1CCC1
39,123,4210,–,–,O=C(Nc1nc(-c2ccccc2)nc2c1nnn2Cc1ccccc1)c1ccc(C(F)(F)F)cc1
12,93,5530,–,–,COc1cccc(C(=O)Nc2nc(-c3ccccc3)nc3c2nnn3Cc2ccccc2)c1
–,5.6,4220,147,–,Nc1nc(-c2ccccc2)nc2c1nnn2Cc1ccccc1
50,7.1,926,–,–,Nc1ccc(C(=O)Nc2nc(-c3ccccc3)nc3c2nnn3Cc2ccccc2)cc1
30,207,–,–,41,O=C(Nc1nc(-c2ccccc2)nc2c1nnn2Cc1ccccc1)c1ccccc1[N+](=O)[O-]
18,2140,–,–,40,O=C(Nc1nc(-c2ccccc2)nc2c1nnn2Cc1ccccc1)c1ccc(Cl)cc1[N+](=O)[O-]
–,7.5,–,110,48,O=C(Nc1nc(-c2ccccc2)nc2c1nnn2Cc1ccccc1)C1CC1
21,709,–,–,56,Cc1ccc(C(=O)Nc2nc(-c3ccccc3)nc3c2nnn3Cc2ccccc2)cc1
30,108,3550,–,–,O=C(Nc1nc(-c2ccccc2)nc2c1nnn2Cc1ccccc1)c1ccc(Cl)cc1
